From ChEMBL document CHEMBL1131139, “Synthesis and antibacterial activity of ketolides (6-O-methyl-3-oxoerythromycin derivatives): a new class of antibacterials highly potent against macrolide-resistant and -susceptible respiratory pathogens” (1998)
Converted amounts (≈) assume the structure as drawn.

Experiments:
Staphylococcus aureus [1] = assay: In vitro inhibitory activity against Staphylococcus aureus (EryRi 011GO25i); format: functional
Summary of the method: (§1)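 Two-fold agar dilution on Mueller-Hinton agar (pH 7.4). Inoculum from overnight plate cultures suspended in Mueller-Hinton broth, adjusted to 10^9 CFU/mL, diluted 1:200 and spotted by multipoint inoculator at about 10^4 CFU/spot. Plates incubated 37 °C for 20 h. MIC taken as lowest concentration with no visible growth.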

[2] = test system: Staphylococcus epidermidis; assay: In vitro inhibitory activity against Staphylococcus epidermidis (EryRc 011CB2)
Streptococcus pneumoniae [3] = assay: In vitro inhibitory activity against Streptococcus pneumoniae (EryRc 030SJ1); format: functional; summary of the method: as §1
Haemophilus influenzae [4] = assay: In vitro inhibitory activity against Haemophilus influenzae (351CB12); format: functional; summary of the method: as §1
Streptococcus pyogenes [5] = assay: In vitro inhibitory activity against Streptococcus pyogenes (02A1UC1); format: functional; summary of the method: as §1
Haemophilus influenzae [6] = assay: In vitro inhibitory activity against Haemophilus influenzae (351HT3); format: functional; summary of the method: as §1
Streptococcus pneumoniae [7] = assay: In vitro inhibitory activity against Streptococcus pneumoniae (EryRi 030SJ5i); format: functional; summary of the method: as §1
[8] = test system: Staphylococcus epidermidis; assay: In vitro inhibitory activity against Staphylococcus epidermidis (EryRi 012GO11i); format: functional; summary of the method: as §1
Escherichia coli = assay: In vitro inhibitory activity against Escherichia coli (250 UC5); format: functional; summary of the method: as §1
Staphylococcus aureus [9] = assay: In vitro inhibitory activity against Staphylococcus aureus (011UC4); format: functional; summary of the method: as §1
Streptococcus pneumoniae [10] = assay: In vitro inhibitory activity against Streptococcus pneumoniae (032UC1); format: functional; summary of the method: as §1
Mus musculus [11] = assay: In Vivo evaluation for its effective dose against Haemophilus influenzae (351TO19 AmpR beta (-)); format: functional
Summary of the method: (§2)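 Male Charles River CD1 mice, 20-22 g, 10 per dose group, infected intraperitoneally with 0.5 mL diluted overnight broth culture (physiological buffer or 5% hog mucine) at 10-100 times the minimal lethal dose. Compound suspended in carboxymethylcellulose, 0.5 mL given orally immediately and 4 h postinfection. Survival followed 8-10 days; ED50 (unitary dose protecting 50% from death) by Litchfield-Wilcoxon probit method.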

Mus musculus [12] = assay: In Vivo evaluation for its effective dose against Streptococcus pyogenes (02A1UC1); format: functional; summary of the method: as §2
Mus musculus [13] = assay: In Vivo evaluation for its effective dose against Streptococcus pneumoniae (030RO1 EryRi); format: functional; summary of the method: as §2
Mus musculus [14] = assay: In Vivo evaluation for its effective dose against Haemophilus influenzae (351GR1); format: functional; summary of the method: as §2
Streptococcus pyogenes [15] = assay: In vitro inhibitory activity against Streptococcus pyogenes (02A1UC1)
Mus musculus [16] = assay: In Vivo evaluation for its effective dose against Streptococcus pneumoniae (032UC1); format: functional; summary of the method: as §2
Mus musculus [17] = assay: In Vivo evaluation for its effective dose against Streptococcus pneumoniae (030Cr29 EryRc); format: functional; summary of the method: as §2
Mus musculus [18] = assay: In Vivo evaluation for its effective dose against Streptococcus pneumoniae (030SJ6 EryRc); format: functional; summary of the method: as §2
Mus musculus [19] = assay: In Vivo evaluation for its effective dose against Staphylococcus aureus (011GO25 EryRi.; format: functional; summary of the method: as §2
Staphylococcus aureus [20] = assay: In vitro inhibitory activity against Staphylococcus aureus (EryRc 011CB20); format: functional; summary of the method: as §1
Mus musculus [21] = assay: In Vivo evaluation for its effective dose against Staphylococcus aureus (011UC4).; format: functional; summary of the method: as §2
Mus musculus [22] = assay: In Vivo evaluation for its effective dose against Streptococcus pneumoniae (030MV2 EryRc); format: functional; summary of the method: as §2
Mus musculus [23] = assay: In Vivo evaluation for its effective dose against Streptococcus pneumoniae (030SJ1 EryRc); format: functional; summary of the method: as §2
Mus musculus [24] = assay: In Vivo evaluation for its effective dose against Haemophilus influenzae (351RD7 AmpR beta (+)); format: functional; summary of the method: as §2

| SMILES | MIC (Staphylococcus aureus [1]) | MIC (Streptococcus pneumoniae [3]) | MIC (Haemophilus influenzae [4]) | MIC (Haemophilus influenzae [6]) | MIC (Streptococcus pneumoniae [7]) | MIC [8] | MIC (Escherichia coli) | MIC (Staphylococcus aureus [9]) | MIC (Streptococcus pneumoniae [10]) | further results |
| --- | --- | --- | --- | --- | --- | --- | --- | --- | --- | --- |
| CC[C@H]1OC(=O)[C@H](C)C(=O)[C@H](C)[C@@H](O[C@@H]2O[C@H](C)C[C@H](N(C)C)[C@H]2O)[C@](C)(OC)C[C@@H](C)C(=O)[C@H](C)[C@H]2N(CCCCc3ccnc4ccccc34)C(=O)O[C@]12C | 0.08 mg/L (≈ 0.101 µM) | 1.2 mg/L (≈ 1.51 µM) | 1.2 mg/L (≈ 1.51 µM) | 1.2 mg/L (≈ 1.51 µM) | 0.02 mg/L (≈ 0.0251 µM) | 0.15 mg/L (≈ 0.188 µM) | 40 mg/L (≈ 50.3 µM) | 0.04 mg/L (≈ 0.0503 µM) | 0.02 mg/L (≈ 0.0251 µM) | MIC [2]: 40 mg/L (≈ 50.3 µM); MIC (Streptococcus pyogenes [5]): 0.02 mg/L (≈ 0.0251 µM) |
| CC[C@H]1OC(=O)[C@H](C)C(=O)[C@H](C)[C@@H](O[C@@H]2O[C@H](C)C[C@H](N(C)C)[C@H]2O)[C@](C)(OC)C[C@@H](C)C(=O)[C@H](C)[C@H]2N(NCCCc3ccnc4ccccc34)C(=O)O[C@]12C | 0.08 mg/L (≈ 0.1 µM) | 0.15 mg/L (≈ 0.188 µM) | 0.6 mg/L (≈ 0.753 µM) | 0.6 mg/L (≈ 0.753 µM) | 0.02 mg/L (≈ 0.0251 µM) | 0.04 mg/L (≈ 0.0502 µM) | 40 mg/L (≈ 50.2 µM) | 0.02 mg/L (≈ 0.0251 µM) | 0.02 mg/L (≈ 0.0251 µM) | ED50 (Mus musculus [11]): 410 mg/kg; ED50 (Mus musculus [12]): 16 mg/kg; ED50 (Mus musculus [13]): 30 mg/kg; ED50 (Mus musculus [14]): 142 mg/kg; MIC (Streptococcus pyogenes [15]): 0.02 mg/L (≈ 0.0251 µM); ED50 (Mus musculus [16]): 15.8 mg/kg; ED50 (Mus musculus [17]): 15 mg/kg; ED50 (Mus musculus [18]): 17 mg/kg; ED50 (Mus musculus [19]): 13 mg/kg; MIC (Staphylococcus aureus [20]): 40 mg/L (≈ 50.2 µM); ED50 (Mus musculus [21]): 20 mg/kg; ED50 (Mus musculus [22]): 19 mg/kg; ED50 (Mus musculus [23]): 42 mg/kg; ED50 (Mus musculus [24]): 116 mg/kg |
